Test results published in ChEMBL document CHEMBL4007411, “Design, Synthesis, and Biological Evaluation of Coupled Bioactive Scaffolds as Potential Anticancer Agents for Dual Targeting of Dihydrofolate Reductase and Thioredoxin Reductase” (J Med Chem, 2017).
pIC50: −log10 of the molar value. Active and inactive are the calls of the source. The calls are words filed in the database; no cut-off is given here.

What was measured:
[1] = target: T1, Dihydrofolate reductase (Homo sapiens) (UniProt P00374); assay: Inhibition of DHFR in human HCT116 cell lysate assessed as reduction in conversion of DHF to THF after 16 hrs
T1 sequence (whole entry): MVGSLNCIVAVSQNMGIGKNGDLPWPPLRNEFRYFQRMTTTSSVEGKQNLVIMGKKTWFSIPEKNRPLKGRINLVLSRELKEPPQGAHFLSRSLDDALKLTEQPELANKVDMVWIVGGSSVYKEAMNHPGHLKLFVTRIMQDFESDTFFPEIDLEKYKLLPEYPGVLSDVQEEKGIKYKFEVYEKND
How it was run: (§1)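 HCT116 cells treated 16 h at 0.001 to 1 µM or 40 to 70 µM, then lysed. 400 µg lysate protein in PBS with 50 µM DHF and 200 µM NADPH, with matching controls containing 1 µM methotrexate. A340 decrease followed over 15 min at room temperature. MTX-sensitive rate given as % of DMSO-treated cells. Mean of three independent experiments.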

[2] = target: T2, Dihydrofolate reductase (Homo sapiens, UniProt P00374); assay: Inhibition of recombinant human DHFR assessed as reduction in conversion of DHF to THF measured every 30 secs for 6 mins by UV-Vis spectrophotometric method
T2 sequence (P00374 whole entry): T1 sequence (whole entry)

[3] = system: MCF7; assay: Antiproliferative activity against human MCF7 cells after 72 hrs by MTT assay; assay type: functional; conditions: MCF7, 72 h
How it was run: (§2)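 Cells kept in RPMI 1640 with 10% FBS, penicillin and streptomycin at 37°C and 5% CO2. Seeded at 1.0 x 10^4/well and left to adhere overnight. Serial dilutions made in medium from DMSO stocks. MTT at 400 µg/ml final for 4 h, read at T0 and after 72 h. Formazan dissolved in DMSO:glycine pH 10.5, A550. GI50 and LC50 interpolated from absorbance versus log concentration.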

[4] = target: T3, Thioredoxin reductase 1, cytoplasmic (Homo sapiens) (UniProt Q16881); assay: Inhibition of thioredoxin reductase in human HCT116 cell lysate using thioredoxin as substrate at 0.001 to 1 uM after 16 hrs by end point insulin assay method
T3 sequence (whole entry): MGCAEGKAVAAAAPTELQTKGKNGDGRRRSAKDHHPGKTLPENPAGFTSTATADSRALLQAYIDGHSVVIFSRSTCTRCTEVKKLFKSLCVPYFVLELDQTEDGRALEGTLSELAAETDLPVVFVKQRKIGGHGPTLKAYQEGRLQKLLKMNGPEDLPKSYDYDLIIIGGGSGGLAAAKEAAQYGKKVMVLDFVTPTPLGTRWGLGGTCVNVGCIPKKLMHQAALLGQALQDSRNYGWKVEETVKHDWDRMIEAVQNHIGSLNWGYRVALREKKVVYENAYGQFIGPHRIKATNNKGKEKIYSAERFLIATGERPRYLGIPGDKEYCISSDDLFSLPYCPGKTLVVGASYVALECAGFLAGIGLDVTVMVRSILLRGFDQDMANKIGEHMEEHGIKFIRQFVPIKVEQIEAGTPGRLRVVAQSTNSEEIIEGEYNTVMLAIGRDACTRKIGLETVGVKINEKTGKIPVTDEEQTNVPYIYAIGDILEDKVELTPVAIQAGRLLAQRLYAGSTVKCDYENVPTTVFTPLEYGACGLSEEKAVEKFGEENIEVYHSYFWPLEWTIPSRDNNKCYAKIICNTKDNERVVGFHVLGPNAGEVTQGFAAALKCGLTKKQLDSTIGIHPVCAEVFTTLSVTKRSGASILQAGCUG

[5] = target: T4, Thioredoxin reductase 1, cytoplasmic (Rattus norvegicus, UniProt O89049); assay: Inhibition of […] thioredoxin reductase after 60 mins by DTNB reduction assay; conditions: read-out: IC50
T4 sequence (O89049 whole entry): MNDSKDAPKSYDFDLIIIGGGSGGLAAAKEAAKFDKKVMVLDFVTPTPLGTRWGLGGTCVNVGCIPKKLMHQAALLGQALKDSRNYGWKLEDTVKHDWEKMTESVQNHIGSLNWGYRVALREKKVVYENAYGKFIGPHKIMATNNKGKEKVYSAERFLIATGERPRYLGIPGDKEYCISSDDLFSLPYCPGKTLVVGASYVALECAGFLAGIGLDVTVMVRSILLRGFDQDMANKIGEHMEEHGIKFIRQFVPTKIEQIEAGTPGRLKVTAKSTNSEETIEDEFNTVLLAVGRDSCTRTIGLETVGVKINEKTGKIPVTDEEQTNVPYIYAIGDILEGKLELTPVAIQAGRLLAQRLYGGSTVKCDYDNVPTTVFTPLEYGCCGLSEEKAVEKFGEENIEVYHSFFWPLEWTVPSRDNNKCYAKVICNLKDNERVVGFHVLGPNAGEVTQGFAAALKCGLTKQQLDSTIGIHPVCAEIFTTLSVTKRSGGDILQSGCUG
How it was run: (§3)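 Rat liver TrxR at 2.1 units/ml preincubated with a range of test concentrations and 200 µM NADPH in 50 mM Tris-HCl, 1 mM EDTA, pH 7.5, at room temperature for 30 or 60 min. Equal volume of buffer with 5 mM DTNB and 200 µM NADPH then added. A412 followed over 2 min. Activity as % of vehicle Vmax; IC50 from log concentration plot.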

[6] = system: HCT-116; assay: Antiproliferative activity against human HCT116 cells after 72 hrs by MTT assay; assay type: functional; conditions: HCT-116, 72 h; for CC50: read-out: LC50 (the source's name); how it was run: as §2
[7] = target: T3, Thioredoxin reductase 1, cytoplasmic (Homo sapiens); assay: Inhibition of thioredoxin reductase in human HCT116 cell lysate using thioredoxin as substrate after 16 hrs by end point insulin assay method
How it was run: (§4)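 HCT116 cells treated 16 h at 0.001 to 1 µM or 40 to 70 µM, then lysed. Stopped with 1 mM DTNB and 240 µM NADPH in 6 M guanidine HCl and Tris pH 8.0, read at A412. Given as % of DMSO-treated cells. Mean of three experiments.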

[8] = target: T1, Dihydrofolate reductase (Homo sapiens); assay: Inhibition of DHFR in human HCT116 cell lysate assessed as reduction in conversion of DHF to THF at 40 to 70 uM after 16 hrs; how it was run: as §1
[9] = target: T4, Thioredoxin reductase 1, cytoplasmic; assay: Inhibition of […] thioredoxin reductase after 30 mins by DTNB reduction assay; conditions: read-out: IC50; how it was run: as §3
[10] = system: HCT-116; assay: Effect on thioredoxin reductase protein levels in human HCT116 cell lysate at 40 to 70 uM after 16 hrs by Western blot analysis; assay type: cell-based; conditions: hct-116, 16 h
How it was run: (§5)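 HCT116 plated at 1.5 x 10^6 per 100 mm plate, grown 48 h, then treated 16 h at 40 to 70 µM. Adherent and floating cells pooled and lysed in Triton X-100 buffer with protease inhibitors. Lysates cleared and protein measured by Bradford. Equal protein run on SDS-PAGE and blotted. DHFR or TrxR detected by ECL, β-actin antibody also used. Three independent experiments.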

[11] = system: HCT-116; assay: Upregulation of DHFR protein levels in human HCT116 cell lysate at 40 to 70 uM after 16 hrs by Western blot analysis; assay type: functional, cell-based; how it was run: as §5
[12] = target: T1, Dihydrofolate reductase (Homo sapiens); conditions: 0.0001 to 1 uM
[13] = target: T3, Thioredoxin reductase 1, cytoplasmic (Homo sapiens); assay: Inhibition of thioredoxin reductase in human HCT116 cell lysate using thioredoxin as substrate at 40 to 70 uM after 16 hrs by end point insulin assay method; how it was run: as §4

Compound | inhibition [1] | pIC50 [2] | GI50 [3] | LC50 (concentration killing 50% of cells present at T0) [3] | inhibition [4] | pIC50 [5] | GI50 [6] | CC50 [6] | inhibition [7] | inhibition [8] | pIC50 [9] | Activity [10] | Activity [11] | inhibition [12] | inhibition [13]
CC1(C)N=C(N)N=C(N)N1OCCCOc1cccc(C(=O)/C=C/c2ccccc2)c1 | Dose-dependent effect | 8.05 | 0.076 µM | 20.2 µM | inactive | 5.09 | 0.011 µM | 42.7 µM | Dose-dependent effect | Active | 4.97 |  |  |  | 
Cl.NC1=NC2(CCCC2)N(OCCCCOc2cccc(C(=O)/C=C/c3ccccc3)c2)C(N)=N1 | Dose-dependent effect | 8.59 | 0.127 µM | 9.7 µM | inactive | 5.23 | 0.116 µM | 13.5 µM | Dose-dependent effect | Active | 5.04 | Non-Toxic | Active |  | 
O=C(/C=C/c1ccccc1)c1ccccc1 [CHALCONE] |  |  |  |  | inactive | 4.57 |  |  |  |  | 4.33 |  |  | inactive | Active
NC1=NC2(CCCC2)N(OCCCOc2ccccc2)C(N)=N1 | Dose-dependent effect | 7.70 | 0.077 µM | 90.8 µM | inactive |  | 0.021 µM | > 100 µM |  |  |  |  |  |  | inactive
CC1(C)N=C(N)N=C(N)N1OCCCCOc1cccc(C(=O)/C=C/c2ccccc2)c1 | Dose-dependent effect | 8.38 | 0.122 µM | 11.3 µM | inactive | 5.17 | 0.051 µM | 30.3 µM | Dose-dependent effect | Active | 4.95 |  |  |  | 
Cl.NC1=NC2(CCCC2)N(OCCCOc2cccc(C(=O)/C=C/c3ccccc3)c2)C(N)=N1 | Dose-dependent effect | 8.21 | 0.08 µM | 11.2 µM | inactive | 5.34 | 0.026 µM | 14.1 µM | Dose-dependent effect | Active | 5.12 | Non-Toxic | Active |  | 
CC1(C)N=C(N)N=C(N)N1OCCCOc1ccccc1 | Dose-dependent effect | 8.28 | 0.107 µM | > 100 µM | inactive |  | 0.036 µM | > 100 µM |  |  |  |  |  |  | inactive
